In the library only some 4.8% were active in any assay of this set; here they are far more common.
T cruzi repl: T. cruzi replication inhibition; T. cruzi beta-gal in NIH3T3, luminescence, 90 h; inhibition, % (no concentration beside the values); hit rate 1.4% among 300,000; AID 1885;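 active = mean inhibition across valid replicates above about 55%, limit read from the data; inconclusive = mean below that limit but half or more replicates reach it; inactive = mean below it, under half of replicates reach it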;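 note: signal also drops with host cell toxicity which is not excluded here; 0% = plate median of DMSO wells and 100% = zero luminescence signal; higher percent means less beta-gal luminescence so fewer parasites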
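Assay system: NIH/3T3 host cells with β-galactosidase reporter T. cruzi; input: 5,000 host fibroblasts per well; compound: single 50 nL compound addition per well in DMSO; timing: ≥90 h infection period, 3 h prior cell attachment; measured by: GalScreen β-gal luminescence, detergent lysis, 60 min; evaluation: percent inhibition of parasite-derived β-gal signal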
Efflux pump mplx: blocks antifungal efflux pumps in multiplex yeast assay. S. cerevisiae Candida pump triplex, Nile Red efflux. inhibition, % at 10 µM. hit rate 0.44% among 330,000. AID 485275;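 active = plate passing quality check with inhibition over a set limit, or well fluorescence over plate mean plus 4 SD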;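 note: Nile Red retained in pooled yeast measured as flow cytometry median fluorescence; 0% = buffer negative control and 100% = Enniatin B positive control; higher means more Nile Red kept so more efflux inhibition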
Beta cell apopt: blocks beta cell apoptosis; INS-1E cytokine-induced death, ATP luminescence, 48 h; percent of positive-control rescue, neutral wells zero; protection from apoptosis, % (test concentration not listed); hit rate 0.8% among 300,000; AID 435005;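 active = Every replicate reaches about 75%, or at least half do and their mean reaches it too, limit read from the data; inconclusive = At least half of replicates reach the limit but their mean does not; inactive = Under half of replicates reach the limit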;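 note: 0% = cytokine-treated negative control wells and 100% = positive control rescue; higher means more ATP so stronger rescue from cytokine killing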
Mot1-301 SUMO: SUMOylation pathway inhibition by Mot1-301 growth rescue | S. cerevisiae Mot1-301 growth rescue, ATP luminescence, 38.5C; percent above DMSO median, 100 means doubled | growth rescue, % at 18.8 µM | hit rate 1% among 320,000;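 active = every valid replicate shows activation above 250% relative to neutral control wells; inactive = the rest, any valid replicate at or below 250%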;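 note: OY570 slx delta 5 strain wells were the positive control but not used for scaling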
CSC inhib: blocks cancer stem cells. hit rate 1.1% among 300,000. inhibition, % at 7.5 µM. cancer stem cell-like cells viability, luminescence. AID 2717; in the data active = inhibition above about 75%; inconclusive = no clear call, values can overlap the other calls; tested in HMLE shEcad cells
WT yeast gro inh: growth inhibition of WT yeast, mitochondrial fusion screen. mitochondrial fusion phenotypic screen, WT strain. inhibition, % at 10 µM. hit rate 2.1% among 190,000. AID 1362; in the data active = inhibition above about 58%; tested in S. cerevisiae
Active calls of the source: *.

For COc1cccc(-c2nc(CCl)cs2)c1 the results were T cruzi repl 61*, Efflux pump mplx 0, Beta cell apopt 5, Mot1-301 SUMO -13, CSC inhib -4 and WT yeast gro inh -3.
For Cc1ccc(-c2nc3cc(NS(=O)(=O)c4ccc(C)cc4)ccc3o2)cc1 the results were T cruzi repl 29, Efflux pump mplx 0, Beta cell apopt -3, Mot1-301 SUMO -12, CSC inhib 19 and WT yeast gro inh 73*.
Clc1ccc(CSc2nnc(-c3ccccn3)n2Cc2ccco2)c(Cl)c1 was read as T cruzi repl 19, Efflux pump mplx 0, Beta cell apopt -3, Mot1-301 SUMO 3, CSC inhib 35 and WT yeast gro inh 60*.
For O=C1CNC(=S)N1Cc1cccc(Cl)c1 the results were T cruzi repl 5, Efflux pump mplx 0, Beta cell apopt -5, Mot1-301 SUMO 0 and CSC inhib -2.
Screening Cc1cc(C(=O)CCl)c(C)n1Cc1ccco1 returned T cruzi repl 80*, Efflux pump mplx 0, Beta cell apopt -8, Mot1-301 SUMO -17, CSC inhib -1 and WT yeast gro inh -7.
`Cc1cc(C)cc(OCC(=O)OCC(=O)N(CC(C)C)c2c(N)n(Cc3ccccc3)c(=O)[nH]c2=O)c1` gave T cruzi repl -13, Efflux pump mplx 0, Beta cell apopt -1, Mot1-301 SUMO -8 and CSC inhib -7.
`CC(=O)c1c(C(=O)O)[nH]c(C(=O)O)c1C` gave T cruzi repl 13, Efflux pump mplx 0, Beta cell apopt -7, Mot1-301 SUMO 43, CSC inhib -15 and WT yeast gro inh 12.
O=C(Nc1cc(S(=O)(=O)N2CCOCC2)ccc1Cl)c1cc2ccccc2o1 was read as Efflux pump mplx 0, Beta cell apopt 7 and Mot1-301 SUMO -12.
`COc1cc(CNC(=O)c2cccc(COc3ccc(Cl)cc3)c2)cc(OC)c1` gave T cruzi repl 37, Efflux pump mplx 0, Beta cell apopt -1, Mot1-301 SUMO 3, CSC inhib 22 and WT yeast gro inh -3.
Screening COc1cccc(NC(=O)Cn2nc(Cc3cccnc3)c3ccccc3c2=O)c1 returned T cruzi repl -6, Efflux pump mplx 0, Beta cell apopt 1, Mot1-301 SUMO -9, CSC inhib -5 and WT yeast gro inh -8.
O=C(NCc1cccnc1)c1ccc(-c2cc(Cl)ccc2Cl)o1 was read as T cruzi repl 56*, Efflux pump mplx 0, Beta cell apopt 5, Mot1-301 SUMO 18, CSC inhib -10 and WT yeast gro inh 15.
For Cc1ncoc1C(=O)N1CCCC(C(=O)c2ccc(C(F)(F)F)cc2)C1 (stereo unspecified) the results were T cruzi repl 4, Efflux pump mplx 0, Beta cell apopt -1, Mot1-301 SUMO -12, CSC inhib -4 and WT yeast gro inh 3.
CCOC(=O)Cn1c(=O)oc2cc(S(=O)(=O)Nc3c(C)cc(C)cc3C)ccc21 was read as Efflux pump mplx 0, Beta cell apopt -6, Mot1-301 SUMO 7, CSC inhib -14 and WT yeast gro inh 5.
For CCN1CCN(CCCNC(=O)C2c3ccccc3C(=O)N(c3ccc(OC)cc3)C2c2ccc(OC)cc2)CC1 (stereo unspecified) the results were T cruzi repl -10, Efflux pump mplx 0, Beta cell apopt -5, Mot1-301 SUMO -3, CSC inhib -3 and WT yeast gro inh -1.
For CCOP(=O)(c1ccccc1)c1nc(-c2ccccc2Cl)oc1N1CCCCC1 (stereo unspecified) the results were T cruzi repl 21, Efflux pump mplx 0, Beta cell apopt -8, Mot1-301 SUMO -10, CSC inhib -2 and WT yeast gro inh 66*.
CCn1c2ccccc2c2cc(NC(=O)c3cc(OC)cc(OC)c3)ccc21 was read as T cruzi repl 39, Efflux pump mplx 0, Beta cell apopt 70, Mot1-301 SUMO 20, CSC inhib 84* and WT yeast gro inh 27.
`Cc1ccc(N(CC(=O)NC2CCCCC2)C(=O)CNC(=O)c2ccco2)c(C)c1` gave T cruzi repl 4, Efflux pump mplx 0, Beta cell apopt -2, Mot1-301 SUMO 382 and CSC inhib -12.
`COC(=O)C1=C(C)N(CCCC(=O)O)C(=O)NC1c1ccccc1Cl` (stereo unspecified) gave T cruzi repl 2, Efflux pump mplx 0, Beta cell apopt -5, Mot1-301 SUMO 0 and CSC inhib -5.
Screening O=C(Nc1ccc(Cl)cn1)C1C(c2ccccc2)C1(Cl)Cl (stereo unspecified) returned T cruzi repl 11, Efflux pump mplx 0, Beta cell apopt 29, Mot1-301 SUMO -9, CSC inhib 25 and WT yeast gro inh 71*.
For CCc1cccc(C)c1N=Cc1c(O)c2ccccc2oc1=O the results were T cruzi repl -3, Efflux pump mplx 0, Beta cell apopt 1, Mot1-301 SUMO -2 and CSC inhib 13.
For Cc1ccc(S(=O)(=O)N2CCN(C(=O)C3CCCO3)CC2)cc1C (stereo unspecified) the results were T cruzi repl -3, Efflux pump mplx 0, Beta cell apopt -4, Mot1-301 SUMO 0 and CSC inhib -1.
`CC1CCCCC1NC(=O)C1CCC(CNS(=O)(=O)c2ccc(F)cc2)CC1` (stereo unspecified) gave T cruzi repl -3, Efflux pump mplx 0, Beta cell apopt 5, Mot1-301 SUMO 295* and CSC inhib -7.
COc1ccc(N(C)S(=O)(=O)c2cccc(C(=O)NCC3CCCCC3)c2)cc1 was read as T cruzi repl 69* and WT yeast gro inh 25.
CC1CCCC(C)N1CC(O)COC1CCC(C(C)(C)C)CC1 (stereo unspecified) was read as T cruzi repl 35, Efflux pump mplx 0, Beta cell apopt -8, Mot1-301 SUMO 97 and CSC inhib -7.
CCOc1ccc2c(c1)C(=NNC(=O)c1ccncc1)c1cc(OCC)ccc1-2 was read as T cruzi repl 60*, Efflux pump mplx 0, Beta cell apopt 65, Mot1-301 SUMO inactive, CSC inhib 52 and WT yeast gro inh -1.
For COc1ccc2nc(NC(=O)CSc3nnc(C)n3N)sc2c1 the results were T cruzi repl -3, Efflux pump mplx 0, Beta cell apopt -9, Mot1-301 SUMO 305* and CSC inhib -7.
CCc1ccc(CCC(=O)Nc2ccccc2C(=O)O)o1 was read as T cruzi repl 15, Efflux pump mplx 0, Beta cell apopt -11, Mot1-301 SUMO -7, CSC inhib 12 and WT yeast gro inh 77*.
For O=C(c1cc(-c2cccc(O)c2)on1)N1CCN(C(c2ccccc2)c2ccccc2)CC1 the results were T cruzi repl 25, Efflux pump mplx 0, Beta cell apopt 81*, Mot1-301 SUMO 4, CSC inhib 144* and WT yeast gro inh 21.

From PubChem
